Laboratory results from ChEMBL document CHEMBL4038284, “Synthesis of novel quinoline-based 4,5-dihydro-1H-pyrazoles as potential anticancer, antifungal, antibacterial and antiprotozoal agents” (Eur J Med Chem, 2017).
Converted amounts (≈) assume the structure as drawn.

Key:
Candida albicans [1] = assay: Antifungal activity against Candida albicans ATCC 10231 incubated for 48 hrs under dark condition by broth microdilution method; type: functional; conditions: ATCC 10231, 48 h
Procedure, shortened: (§1)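 CLSI M27-A3 broth microdilution in RPMI-1640, DMSO ≤1%, compounds at 250-0.98 µg/mL final. Inoculum 1-5 × 10^3 CFU/mL. Incubated 48 h at 30 °C in a moist dark chamber, read at OD405. MIC80 and MIC50 taken from % inhibition dose-response curves (mean ± SEM, triplicate). Amphotericin B was the positive control.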

Pseudomonas aeruginosa = assay: Antibacterial activity against Pseudomonas aeruginosa ATCC 27853 after 24 hrs by resazurin dye based microdilution assay; type: functional; conditions: ATCC 27853, 24 h
Procedure, shortened: (§2)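 MIC taken as the lowest concentration giving visible inhibition and/or by resazurin (1 mg/mL). Gentamicin was the control. Run in duplicate, repeated at least three times.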

Staphylococcus aureus [2] = assay: Antibacterial activity against vancomycin-intermediate Staphylococcus aureus after 24 hrs by resazurin dye based microdilution assay; type: functional; procedure, shortened: as §2
Candida albicans [3] = assay: Growth inhibition of Candida albicans ATCC 10231 at 125 ug/ml incubated for 48 hrs under dark condition by broth microdilution method relative to control; type: functional; conditions: ATCC 10231, 48 h, read-out: GI
Procedure, shortened: (§3)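 CLSI M27-A3 broth microdilution in RPMI-1640, DMSO ≤1%. Inoculum 1-5 × 10^3 CFU/mL. Incubated 48 h at 30 °C, dark. % inhibition = 100 − (OD405 test − sterility control)/(OD405 growth control − sterility control), with growth and sterility control wells. Triplicate.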

Candida albicans [4] = assay: Growth inhibition of Candida albicans ATCC 10231 at 15.62 ug/ml incubated for 48 hrs under dark condition by broth microdilution method relative to control; type: functional; conditions: ATCC 10231, 48 h, read-out: GI; procedure, shortened: as §3
Klebsiella pneumoniae [5] = assay: Antibacterial activity against ESBL positive Klebsiella pneumoniae ATCC 700603 after 24 hrs by resazurin dye based microdilution assay; type: functional; conditions: Klebsiella pneumoniae, 700603, 24 h; procedure, shortened: as §2
Cryptococcus neoformans [6] = assay: Growth inhibition of Cryptococcus neoformans ATCC 32264 at 15.62 ug/ml incubated for 48 hrs under dark condition by broth microdilution method relative to control; type: functional; conditions: ATCC 32264, 48 h, read-out: GI; procedure, shortened: as §3
Candida albicans [7] = assay: Growth inhibition of Candida albicans ATCC 10231 at 31.25 ug/ml incubated for 48 hrs under dark condition by broth microdilution method relative to control; type: functional; conditions: ATCC 10231, 48 h, read-out: GI; procedure, shortened: as §3
Staphylococcus aureus [8] = assay: Antibacterial activity against methicillin-resistant Staphylococcus aureus ATCC 43300 after 24 hrs by resazurin dye based microdilution assay; type: functional; conditions: ATCC 43300, 24 h
Procedure, shortened: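 Broth microdilution in Mueller Hinton broth, inoculum 5 × 10^5 – 8 × 10^5. Compound stocks diluted in MHB with 5% DMSO and 0.1% Tween 80. Incubation 24 h at 35-37 °C. MIC is the lowest concentration with visible growth inhibition and/or by resazurin (1 mg/mL) read-out. Gentamicin as control. Run in duplicate, replicated at least three times.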

Leishmania panamensis = assay: Antileshmanial activity against EpiR/GFP fused Leishmania panamensis MHOM/CO/87/UA140 intracellular amastigotes infected in human […] cells after 72 hrs by flow cytometric method; type: functional, cell-based; conditions: MHOM/CO/87/UA140, 72 h
Procedure, shortened: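 PMA-treated U-937 cells (3 × 10^5 cells/mL) infected with stationary-phase GFP L. panamensis promastigotes (15:1), 3 h at 34 °C, then washed. After 24 h, compounds added at 50, 12.5, 3.125 and 0.78 µg/mL for 72 h at 37 °C. EC50 by Probit; triplicate, two experiments.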

Candida albicans [9] = assay: Growth inhibition of Candida albicans ATCC 10231 at 3.4 ug/ml incubated for 48 hrs under dark condition by broth microdilution method relative to control; type: functional; conditions: ATCC 10231, 48 h, read-out: GI
Klebsiella pneumoniae [10] = assay: Antibacterial activity against carbapenemase positive Klebsiella pneumoniae BAA 1705 after 24 hrs by resazurin dye based microdilution assay; type: functional; conditions: BAA 1705, 24 h; procedure, shortened: as §2
Cryptococcus neoformans [11] = assay: Growth inhibition of Cryptococcus neoformans ATCC 32264 at 125 ug/ml incubated for 48 hrs under dark condition by broth microdilution method relative to control; type: functional; conditions: ATCC 32264, 48 h, read-out: GI; procedure, shortened: as §3
Cryptococcus neoformans [12] = assay: Growth inhibition of Cryptococcus neoformans ATCC 32264 at 250 ug/ml incubated for 48 hrs under dark condition by broth microdilution method relative to control; type: functional; conditions: ATCC 32264, 48 h, read-out: GI; procedure, shortened: as §3
Trypanosoma cruzi = assay: Antitrypanosomal activity against Trypanosoma cruzi Tulahuen intracellular amastigote harboring LacZ infected in human U937 cells after 72 hrs by CPRG/Nonidet reagent based spectrophotometric method; type: functional, cell-based; conditions: U-937, 72 h
Procedure, shortened: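 U-937 cells at 2.5 × 10^5 cells/mL in RPMI-1640 with 10% serum and 0.1 µg/mL PMA were infected with β-galactosidase-transfected Tulahuen epimastigotes at 5 parasites per cell. Infected cells were exposed to 50, 12.5, 3.125 and 0.78 µg/mL for 72 h. CPRG (100 uM) and 0.1% Nonidet P-40 were added for 3 h, read at 570 nm. EC50 by Probit. Triplicate, at least two experiments; benznidazole as reference.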

Cryptococcus neoformans [13] = assay: Antifungal activity against Cryptococcus neoformans ATCC 32264 incubated for 48 hrs under dark condition by broth microdilution method; type: functional; conditions: ATCC 32264, 48 h; procedure, shortened: as §1
Cryptococcus neoformans [14] = assay: Growth inhibition of Cryptococcus neoformans ATCC 32264 at 62.5 ug/ml incubated for 48 hrs under dark condition by broth microdilution method relative to control; type: functional; conditions: ATCC 32264, 48 h, read-out: GI; procedure, shortened: as §3
Escherichia coli = assay: Antibacterial activity against Escherichia coli ATCC 25922 after 24 hrs by resazurin dye based microdilution assay; type: functional; conditions: ATCC 25922, 24 h; procedure, shortened: as §2
Candida albicans [15] = assay: Growth inhibition of Candida albicans ATCC 10231 at 250 ug/ml incubated for 48 hrs under dark condition by broth microdilution method relative to control; type: functional; conditions: ATCC 10231, 48 h, read-out: GI; procedure, shortened: as §3
Candida albicans [16] = assay: Growth inhibition of Candida albicans ATCC 10231 at 7.8 ug/ml incubated for 48 hrs under dark condition by broth microdilution method relative to control; type: functional; conditions: ATCC 10231, 48 h, read-out: GI; procedure, shortened: as §3
Neisseria gonorrhoeae = assay: Antibacterial activity against beta lactamase positive Neisseria gonorrhoeae ATCC 31426 by oxidase test; type: functional
Procedure, shortened: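 Agar dilution MIC on GC agar with 1% isovitalex containing increasing compound concentrations. Plates inoculated with about 1×10^4 CFU (5 µL). MIC is the lowest concentration that inhibited growth, with growth confirmed by oxidase test. Run in duplicate, repeated at least three times.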

Staphylococcus aureus [17] = assay: Antibacterial activity against methicillin-sensitive Staphylococcus aureus ATCC 25923 after 24 hrs by resazurin dye based microdilution assay; type: functional; conditions: ATCC 25923, 24 h; procedure, shortened: as §2
Plasmodium falciparum = assay: Antiplasmodial activity against chloroquine-sensitive Plasmodium falciparum 3D7 assessed as reduction in parasitic LDH activity after 48 hrs by Malstat reagent based […] method; type: functional; conditions: 3D7, 48 h
Procedure, shortened: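 Unsynchronized P. falciparum 3D7 at 0.5% parasitemia and 1% hematocrit in RPMI with 3% Albumax II. Exposed to 100, 25, 6.25 and 1.56 µg/mL for 48 h at 37 °C under 90% N2/5% CO2/5% O2. After three freeze-thaw cycles, LDH measured with Malstat and NBT/PES, 1 h in the dark, read at 650 nm. IC50 by Probit; triplicate, ≥2 experiments.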

Cryptococcus neoformans [18] = assay: Growth inhibition of Cryptococcus neoformans ATCC 32264 at 31.25 ug/ml incubated for 48 hrs under dark condition by broth microdilution method relative to control; type: functional; conditions: ATCC 32264, 48 h, read-out: GI; procedure, shortened: as §3
Cryptococcus neoformans [19] = assay: Growth inhibition of Cryptococcus neoformans ATCC 32264 at 3.4 ug/ml incubated for 48 hrs under dark condition by broth microdilution method relative to control; type: functional; conditions: ATCC 32264, 48 h, read-out: GI
Cryptococcus neoformans [20] = assay: Growth inhibition of Cryptococcus neoformans ATCC 32264 at 7.8 ug/ml incubated for 48 hrs under dark condition by broth microdilution method relative to control; type: functional; conditions: ATCC 32264, 48 h, read-out: GI; procedure, shortened: as §3
Candida albicans [21] = assay: Growth inhibition of Candida albicans ATCC 10231 at 62.5 ug/ml incubated for 48 hrs under dark condition by broth microdilution method relative to control; type: functional; conditions: ATCC 10231, 48 h, read-out: GI; procedure, shortened: as §3
U-937 = assay: Cytotoxicity against human U937 cells after 72 hrs by MTT assay; type: cell-based; conditions: u-937, 72 h
Procedure, shortened: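 Exponentially growing U-937 at 1 × 10^5 cells/mL in RPMI-1640 with 10% FBS were exposed to 200, 50, 12.5 and 3.125 µg/mL for 72 h at 37 °C, 5% CO2. MTT for 3 h, stopped with isopropanol/SDS, formazan read at 570 nm, blank-corrected. LC50 by Probit from % viability against untreated cells. Triplicate, at least two independent experiments.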

| SMILES | MIC50 (Candida albicans [1]) | MIC80 (Candida albicans [1]) | MIC (Pseudomonas aeruginosa) | MIC (Staphylococcus aureus [2]) | inhibition of growth at 125 µg/mL (Candida albicans [3]) | inhibition of growth at 15.62 µg/mL (Candida albicans [4]) | MIC (Klebsiella pneumoniae [5]) | inhibition of growth at 15.62 µg/mL (Cryptococcus neoformans [6]) | inhibition of growth at 31.25 µg/mL (Candida albicans [7]) | MIC (Staphylococcus aureus [8]) | EC50 (Leishmania panamensis) | inhibition of growth at 3.4 µg/mL (Candida albicans [9]) | MIC (Klebsiella pneumoniae [10]) | inhibition of growth at 125 µg/mL (Cryptococcus neoformans [11]) | inhibition of growth at 250 µg/mL (Cryptococcus neoformans [12]) | EC50 (Trypanosoma cruzi) | MIC50 (Cryptococcus neoformans [13]) | MIC80 (Cryptococcus neoformans [13]) | inhibition of growth at 62.5 µg/mL (Cryptococcus neoformans [14]) | MIC (Escherichia coli) | further results |
| --- | --- | --- | --- | --- | --- | --- | --- | --- | --- | --- | --- | --- | --- | --- | --- | --- | --- | --- | --- | --- | --- |
| COc1ccc(C2=NN(C(C)=O)C(c3cccc(Nc4ccnc5cc(Cl)ccc45)c3)C2)cc1 (stereo not given) | ≥ 250 µg/mL | ≥ 250 µg/mL | > 1000 µg/mL | > 1000 µg/mL | 33.4% | 14.2% | > 1000 µg/mL | 13.9% | 16.9% | > 1000 µg/mL | 2.98 µg/mL (≈ 6.33 µM) | 6.14% | > 1000 µg/mL | 45% | 72.2% | 3.44 µg/mL (≈ 7.3 µM) | 250 µg/mL (≈ 531 µM) | ≥ 250 µg/mL | 22.4% | > 1000 µg/mL | inhibition of growth at 250 µg/mL (Candida albicans [15]): 37.5%; inhibition of growth at 7.8 µg/mL (Candida albicans [16]): 7.64%; MIC (Neisseria gonorrhoeae): > 1000 µg/mL; MIC (Staphylococcus aureus [17]): > 1000 µg/mL; EC50 (Plasmodium falciparum): 13.8 µg/mL (≈ 29.3 µM); inhibition of growth at 31.25 µg/mL (Cryptococcus neoformans [18]): 20.2%; inhibition of growth at 3.4 µg/mL (Cryptococcus neoformans [19]): 4.82%; inhibition of growth at 7.8 µg/mL (Cryptococcus neoformans [20]): 7.99%; inhibition of growth at 62.5 µg/mL (Candida albicans [21]): 20.4%; LC50 (U-937): 4.9 µg/mL (≈ 10.4 µM) |
| O=C(/C=C/c1cccc(Nc2ccnc3cc(Cl)ccc23)c1)c1ccc(Br)cc1 | 250 µg/mL (≈ 539 µM) | ≥ 250 µg/mL | > 1000 µg/mL | > 1000 µg/mL | 47.7% | 32% | > 1000 µg/mL | 44.5% | 28.9% | > 1000 µg/mL | 0.88 µg/mL (≈ 1.9 µM) | 15.8% | > 1000 µg/mL | 70.6% | 100% | 1.35 µg/mL (≈ 2.91 µM) | 125 µg/mL (≈ 270 µM) | 250 µg/mL (≈ 539 µM) | 47.9% | > 1000 µg/mL | inhibition of growth at 250 µg/mL (Candida albicans [15]): 58%; inhibition of growth at 7.8 µg/mL (Candida albicans [16]): 21.1%; MIC (Neisseria gonorrhoeae): > 1000 µg/mL; MIC (Staphylococcus aureus [17]): > 1000 µg/mL; EC50 (Plasmodium falciparum): 10.3 µg/mL (≈ 22.3 µM); inhibition of growth at 31.25 µg/mL (Cryptococcus neoformans [18]): 46.4%; inhibition of growth at 3.4 µg/mL (Cryptococcus neoformans [19]): 34.9%; inhibition of growth at 7.8 µg/mL (Cryptococcus neoformans [20]): 35.1%; inhibition of growth at 62.5 µg/mL (Candida albicans [21]): 35.3%; LC50 (U-937): 0.7 µg/mL (≈ 1.51 µM) |
